Hits are enriched below; roughly 2.1% of the tested compounds scored in any of these assays.
DNMT1 block – human DNMT1 methyltransferase inhibitors, primary screen, biochemical, molecular beacon, fluorescence, HinP1I cleavage, uHTS; 360,000 compounds, 0.83% hits; inhibition (reported as % activation of signal), % at 10 µM; in the data active = inhibition above about 50%
SUMO1-SIM PPI – modulators of SUMO1 protein-protein interactions, primary screen, biochemical, uHTS | SUMO1 binding to a labelled peptide, TR-FRET, 1 h | inhibition, % at 20 µM | 360,000 compounds, 0.33% hits | AID 602429, 2012; in the data active = inhibition above about 37%
Target sequence (P63165 whole entry, looked up): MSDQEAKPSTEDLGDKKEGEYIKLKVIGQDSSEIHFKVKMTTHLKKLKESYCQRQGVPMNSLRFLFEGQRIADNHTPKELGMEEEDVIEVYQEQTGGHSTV
STEP block – STEP phosphatase inhibitors, primary screen, biochemical, fluorescence intensity, uHTS | recombinant STEP, OMFP fluorogenic substrate | inhibition, % at 20 µM | 360,000 compounds, 0.25% hits | Tyrosine-protein phosphatase non-receptor type 5 (Homo sapiens), P54829 | AID 588621, 2011;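 active = inhibition at 20 µM, scaled per plate between control wells, above about 37%, limit read from the data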;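 also: 0% = DMSO with enzyme and substrate and 100% = substrate only without enzyme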
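Material: STEP (striatal-enriched tyrosine phosphatase) enzyme, cell-free; Compound dosing: 20 µM single dose in 1% DMSO; Technique: fluorescence read at 480 nm ex / 540 nm em; Times: reaction 20 min, ambient temperature; Medium: 50 mM Bis-Tris pH 6.0 with 2.5 mM DTT and 0.005% Tween 20; Also added: OMFP at 25 µM.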
Scp-1 inhibitor – Scp-1 phosphatase inhibitors, primary screen, biochemical, colorimetric, uHTS; inhibition, % at 20 µM; 340,000 compounds, 0.88% hits; AID 493091, 2011; Recombinant Scp1, phosphopeptide, malachite green phosphate absorbance;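 active = inhibition above about 50% at 20 µM, limit read from the data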;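 also: plate controls were DMSO wells with enzyme for no effect and wells lacking enzyme for full effect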
Target sequence (Q9GZU7 76-261 limits assumed): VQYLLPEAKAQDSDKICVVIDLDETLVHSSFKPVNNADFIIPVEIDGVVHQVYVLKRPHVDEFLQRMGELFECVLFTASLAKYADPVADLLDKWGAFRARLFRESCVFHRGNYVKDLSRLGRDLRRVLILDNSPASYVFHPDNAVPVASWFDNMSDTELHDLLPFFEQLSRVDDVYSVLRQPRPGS
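assay system = SCP-1 phosphatase catalytic domain, residues 76-261 | buffer or medium = 50 mM Tris acetate pH 5.5, 0.005% Tween-20, 10 mM MgCl2 | incubation = enzyme reaction 45 min at room temperature, colour 5 min, stabilisation 30 min | signal = Phosphate-binding colour reagent, absorbance read at 630 nm | measure = % inhibition at 20 µM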
LMPTP block – LMPTP phosphatase inhibitors, primary screen, biochemical, fluorescence intensity, uHTS | Low molecular weight phosphotyrosine protein phosphatase (Homo sapiens), P24666 | recombinant LMPTP-A, OMFP fluorogenic substrate | inhibition, % at 20 µM | 360,000 compounds, 0.22% hits | AID 651560, 2012;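 active = compounds that cut the enzyme signal by at least half of the control window in the single-dose screen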;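 also: plate controls were DMSO wells with enzyme plus substrate for no effect and substrate without enzyme for full effect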
Target sequence (P24666 whole entry, looked up): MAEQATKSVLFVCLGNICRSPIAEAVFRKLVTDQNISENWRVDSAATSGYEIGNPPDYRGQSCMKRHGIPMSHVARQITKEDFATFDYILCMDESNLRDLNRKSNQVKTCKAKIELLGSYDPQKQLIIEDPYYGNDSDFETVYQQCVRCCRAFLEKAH
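Buffer or medium: Bis-Tris pH 6.0, DTT, detergent; Assay system: LMPTP-A enzyme; Quantity: 0.625 nM enzyme; Detection: endpoint fluorescence intensity; Times: 50 min dark incubation at room temperature; Controls: substrate-only low control, DMSO enzyme-plus-substrate high control; Doses: single 20 µM dose; Read-out: percent inhibition versus substrate-only and uninhibited controls; Reagent: 400 µM OMFP.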
GRK2 inh – compounds blocking aptamer binding on GRK2 – biochemical, human GRK2, bead flow cytometry, HTS, primary screen. Beta-adrenergic receptor kinase 1 (Homo sapiens), P25098. FAM-aptamer displacement from GRK2. inhibition of aptamer binding, % at 10 µM. 330,000 compounds, 0.59% hits. AID 488847, 2010;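 active = inhibition of aptamer binding above 40%, roughly 3 SD of noise, on plates passing a quality check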;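 also: median bead fluorescence of bound FAM aptamer so fluorescent compounds give negative values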
DNMT1 confirm – DNMT1 methyltransferase inhibitor retest, confirmation, biochemical, molecular beacon, fluorescence, single concentration; shares compounds with DNMT1 block; AID 602385, 2012; inhibition, % at 10 µM; DNMT1 molecular beacon HinP1I cleavage; 2,300 compounds, 8% hits;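 active = average inhibition of at least 30% in the single-concentration confirmation test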
DNMT1 interf – beacon fluorescence artifact counter-screen; shares compounds with DNMT1 block; DNMT1 molecular beacon spectral interference counterscreen, fluorescence 485/520; activation (fluorescence interference), % at 10 µM; 2,300 compounds, 1% hits;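 active = activation of at least 30% at 10 µM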;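 also: DNMT1 catalytic domain with a HinP1I cleavage step and a FAM/dabcyl DNA beacon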
* = called active by the depositor; . = no result shown.

SMILES | DNMT1 block | SUMO1-SIM PPI | STEP block | Scp-1 inhibitor | LMPTP block | GRK2 inh | DNMT1 confirm | DNMT1 interf
CC(C)C[C@H]1CN(CCCC[C@H]2CNC(=O)C(=O)N2CCC2CCCCC2)C(=O)C(=O)N1CC1CCCCC1 | . | 5 | . | . | 0 | . | . | .
Nc1nc(SCc2cccnc2)c2ncn(C3OC(CO)C(O)C3O)c2n1 (stereo not given) | 1 | 4 | -3 | 12 | 6 | . | . | .
CCCCNC(=O)C1(C)CCCCN1C(=O)c1cc2ccccc2s1 (stereo not given) | 3 | -3 | 1 | . | -2 | . | . | .
CC1(C(=O)NS(=O)(=O)C2CC2)CCCN(C(=O)COCc2ccccc2)C1 (stereo not given) | 1 | 5 | -4 | . | -1 | . | . | .
O=C1N/C(=N/N=C/c2ccc(O)cc2)SC1Cc1ccccc1 (stereo not given) | 0 | 1 | 1 | 16 | -1 | 0 | . | .
Cc1ccc(C)n1-c1cccc(C(=O)Nc2ccccc2)c1 | -1 | 0 | 1 | -23 | -1 | 0 | . | .
CCN(C(=O)CN1C(=O)NC2(CCCC2)C1=O)c1nc2c(C)cccc2s1 | 1 | 7 | -1 | . | 0 | . | . | .
COc1ccc(/C=C2/CCC(CN3CCOCC3)C2=O)cc1 (stereo not given) | 9 | -28 | 5 | -5 | 1 | . | . | .
COc1ccc(NC(=S)N(CCCN2CCN(C)CC2)Cc2cccs2)cc1 | 2 | -3 | -3 | -5 | -7 | 5 | . | .
CC1(C(=O)O)CCCN1C(=O)c1cccc(C(F)(F)F)c1 (stereo not given) | 22 | 3 | -1 | . | -2 | . | . | .
O=C(NCC1CCCO1)C(=O)N/N=C/c1ccc(OCc2ccccc2Cl)cc1 (stereo not given) | 31 | -4 | 4 | -11 | 0 | 1 | . | .
OC1CCCN(Cc2ccc3ccc4cccc5ccc2c3c45)C1 (stereo not given) | 65* | -22 | 0 | 0 | 0 | 2 | 1 | 0
Fc1ccc(Nc2nc(-c3ccncc3)nc3ccccc23)cc1F | 56* | 19 | 14 | -13 | 13 | 0 | 7 | 1
Cc1oc(-c2ccc(Cl)cc2)cc1-c1nn2c(-c3ccoc3C)nnc2s1 | 93* | 20 | -1 | 45 | 8 | 6 | 5 | 1
OC(c1cc(F)cc(Cl)c1)c1ncc(-c2ccccc2C(F)(F)F)[nH]1 (stereo not given) | 0 | 1 | -2 | . | 0 | . | . | .
COc1ccc(N2Cc3cccc(C(=O)NC(C)CCc4ccco4)c3C2=O)cc1 (stereo not given) | 77* | 5 | 2 | 79* | 12 | 5 | 3 | 1
COc1cc(CC(=O)N2c3ccccc3N=C(c3ccccc3)C2C(=O)NCc2ccccc2)cc(OC)c1 (stereo not given) | . | -3 | . | . | 3 | . | . | .
CC(=O)c1ccc(-c2c(CCO)sc3ccccc23)cc1 | . | 2 | . | . | 0 | . | . | .
COc1cccc2cc(C(=O)Nc3cc(Cl)ccc3N3CCOCC3)c(=O)oc12 | 55* | 2 | 3 | -6 | 1 | 40 | 3 | 5
Cc1ccc(C2C(C#N)=C(N)N(N(C)C)C3=C2C(=O)CCC3)cc1 (stereo not given) | 79* | 2 | -2 | -17 | 0 | 1 | 2 | 2
O=C(CC1Oc2ccccc2NC1=O)NC1CC1 (stereo not given) | 97* | 0 | 2 | . | 0 | 1 | 2 | 3
COc1cc(C(O)c2nc(-c3cccc(C#N)c3)cs2)ccc1F (stereo not given) | -5 | 0 | -2 | . | 0 | . | . | .
CC1CCCCN1S(=O)(=O)c1ccc(S(=O)(=O)N2CCN(c3ccc(F)cc3)CC2)cc1 (stereo not given) | 52* | 2 | 1 | -4 | -3 | 0 | 3 | 3
CCOc1ccc(-c2nnc(SCC(=O)Nc3ccc4c(c3)c3ccccc3n4CC)n2N)cc1 | 59* | 7 | -2 | 12 | 2 | 0 | 1 | 2
Cc1cc(C)n2nc(C(=O)N/N=C/c3c4ccccc4cc4ccccc34)nc2n1 | 92* | 15 | 4 | -13 | 9 | 0 | -1 | 1
SMILES | DNMT1 block | SUMO1-SIM PPI | STEP block | Scp-1 inhibitor | LMPTP block | GRK2 inh | DNMT1 confirm | DNMT1 interf
NC(=O)C1(N2CCCCC2)CCN(C(=S)Nc2ccccc2)CC1 | 0 | 5 | 18 | -1 | -1 | 0 | . | .
O=C(Nc1ccc(N2CCCC2)cc1)c1ccc(Br)o1 | 81* | -7 | 4 | -3 | 43 | 0 | 2 | -1
COc1ccccc1/C=C/C=N/NC(=O)c1cc(-c2ccco2)[nH]n1 | 61* | 22 | -1 | -1 | 67* | 0 | 14 | 2
CN(C)C(=O)Oc1ccc[n+](C)c1 | 60* | -5 | 0 | -9 | 0 | 1 | 0 | 3
Cc1cc(C)nc(Nc2nc(C(N)CCc3ccccc3)cs2)n1 (stereo not given) | -2 | -10 | 0 | . | 0 | . | . | .
COc1ccc(/C=C2\SC(=O)N(CC(=O)Nc3cccnc3)C2=O)cc1OC | -5 | -26 | -2 | -1 | 0 | 4 | . | .
COc1cc(/C=C/C(=O)N(Cc2ccccc2)c2ccccn2)cc(OC)c1OC | 53* | 1 | -3 | -5 | 0 | 0 | -1 | 9
Cc1ccc(C(=O)OCC(=O)NCc2ccco2)s1 | 58* | 0 | 0 | 39 | 4 | 2 | 1 | -1
CCCC(=O)N1CCC1(C)C(=O)Nc1ccc(-n2cccc2)cc1 (stereo not given) | 3 | -5 | -2 | . | 0 | . | . | .
CCCN(CC(=O)Nc1ccccc1OC)C(=O)c1ccc(S(=O)(=O)Nc2ccccc2)cc1 | 62* | -4 | -2 | -4 | -1 | 3 | 1 | -8
N=C1/C(=C\c2ccc(SCc3ccco3)o2)C(=O)N=C2SC=NN12 | 106* | 43* | 8 | 32 | 30 | 3 | 4 | 5
Cn1ccc2c(N3c4ccccc4CCc4ccccc43)cc3c(c21)C1CCC3O1 (stereo not given) | 50* | -7 | 6 | . | 5 | . | 1 | 2
